What was measured:
ABHD12 [1] = biological target: T1, ABHD12 (Homo sapiens, UniProt Q8N2K0); experiment: In situ treatment of THP-1 cells, competitive gel-based ABPP with JJH350 probe; assay type: cell-based; conditions: 1 μM, 4 h in situ
T1 sequence (Q8N2K0 1-398): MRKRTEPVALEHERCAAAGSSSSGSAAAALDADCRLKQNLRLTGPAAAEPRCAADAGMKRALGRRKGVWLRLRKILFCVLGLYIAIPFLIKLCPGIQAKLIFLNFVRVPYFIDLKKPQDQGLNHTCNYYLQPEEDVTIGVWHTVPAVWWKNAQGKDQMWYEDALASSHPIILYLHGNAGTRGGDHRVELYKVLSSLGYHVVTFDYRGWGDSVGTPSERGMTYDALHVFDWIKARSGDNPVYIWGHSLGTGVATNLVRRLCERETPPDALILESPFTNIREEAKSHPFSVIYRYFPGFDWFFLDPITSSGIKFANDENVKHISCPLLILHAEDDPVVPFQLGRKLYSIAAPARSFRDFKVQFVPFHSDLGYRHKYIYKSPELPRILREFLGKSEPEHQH
Summary of the method: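 Whole THP-1 cells exposed to test compound or DMSO for 4 h at 37 °C, 5% CO₂, then washed twice with ice-cold DPBS. Proteome (1 mg/mL) labelled with JJH350 (2 μM final, 45 min, 37 °C), clicked by CuAAC and resolved on gel. ABHD12 band intensity is expressed relative to the control-treated sample, set to 100%.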

ABHD12 [2] = biological target: T2, ABHD12 (Mus musculus, UniProt Q99LR1); experiment: Ex vivo gel-based competitive ABPP; assay type: in vivo; conditions: mice, 60 mg/kg, 4 h
T2 sequence (Q99LR1 1-398): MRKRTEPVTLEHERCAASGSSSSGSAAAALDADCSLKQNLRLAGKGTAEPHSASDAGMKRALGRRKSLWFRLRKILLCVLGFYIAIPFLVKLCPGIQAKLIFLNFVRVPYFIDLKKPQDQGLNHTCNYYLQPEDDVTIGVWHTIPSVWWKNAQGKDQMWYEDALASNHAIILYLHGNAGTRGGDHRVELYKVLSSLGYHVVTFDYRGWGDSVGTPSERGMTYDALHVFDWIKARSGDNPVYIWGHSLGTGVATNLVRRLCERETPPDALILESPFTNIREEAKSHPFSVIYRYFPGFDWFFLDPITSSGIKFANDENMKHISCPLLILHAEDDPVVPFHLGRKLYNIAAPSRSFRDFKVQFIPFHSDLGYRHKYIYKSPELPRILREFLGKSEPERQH

mice = experiment: Two-week daily dosing, overt signs of toxicity; assay type: in vivo, mouse; conditions: adult mice, 30 mg/kg daily, p.o., two weeks
THP-1 cells = experiment: Targeted LC-MS of; assay type: cell-based, human; conditions: DO264 0.001-1 μM, (S)-DO271 1 μM, 4 h
Summary of the method: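 THP-1 cells (6 million in 10 mL) incubated with test compound or DMSO for 4 h at 37 °C, 5% CO₂. Cells washed twice with ice-cold DPBS and stored at −80 °C, then analysed by targeted LC-MS metabolomics for lyso-PS and PS species.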

ABHD12 [3] = biological target: T2, ABHD12; experiment: Competitive gel-based ABPP with JJH350 probe in mouse brain membrane proteome; assay type: biochemical; conditions: for activity against ABHD12 (in words): gel-based competitive ABPP, mouse brain membrane proteome
ABHD12 [4] = biological target: T1, ABHD12; experiment: ABPP-SILAC; assay type: cell-based; conditions: 1 μM, 4 h, THP-1 cells
Summary of the method: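 Heavy- or light-labelled THP-1 cells (30 million) differentiated with PMA (150 ng/mL final) for 24 h, washed, then kept a further 24 h in fresh SILAC medium. Light cells treated with test compound and heavy cells with DMSO, 4 h at 37 °C. Sonicated whole-cell proteomes (2 mg/mL) labelled separately with FP-biotin 1 μM, 30 min, room temperature, then combined for quantitative MS.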

LCMV clone 13 = conditions: mouse, in vivo, ip, 30 mg/kg
[5] = Measurement of drug concentration in brain and blood of mice; assay type: in vivo, mouse; conditions: 4 h, at 60 mg/kg (i.p.) approximated exposures observed with DO264
Summary of the method: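 Tissues harvested 4 h after dosing. Brain homogenised in 4 volumes of water per weight; cardiac-puncture blood quenched 1:4 in acetonitrile. Samples diluted 1000–2000-fold in 50% ACN and spiked into blank C57BL/6J brain homogenate or blood, alongside serially diluted calibration standards. After vortexing and centrifugation (4 °C, 15 min), supernatant diluted 5-fold in water and quantified by LC/MS/MS.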

[6] = tested on: serine hydrolases in THP-1 cells; experiment: ABPP-SILAC; assay type: cell-based, human; conditions: 1 μM, 4 h, THP-1 cells
ABHD12 [7] = biological target: T2, ABHD12; experiment: Competitive ABPP with FP-Rh probe, lysates of ABHD12-transfected cells; assay type: biochemical; conditions: hit compound tested at 10 μM
Summary of the method: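 Mouse ABHD12 expressed in HEK293F cells by PEI transfection (48 h, 37 °C, 5% CO₂). Membranes prepared by hypotonic lysis, sonication, 100,000 × g pelleting and a high-salt wash, then resuspended in DPBS. Lysate (1 mg/mL) pre-exposed to hit compound, then labelled with FP-Rh (1 μM final, 45 min, 37 °C). Gel band intensity is read relative to control (100%).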

ABHD12 [8] = biological target: T2, ABHD12; experiment: Lyso-PS hydrolysis assay with membrane lysates of ABHD12-transfected cells; assay type: biochemical
Summary of the method: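 Membrane lysate of ABHD12-transfected cells in DPBS incubated with 17:1 lyso-PS (100 μM final) for 20 min at 37 °C. Quenched in 2:1 CHCl₃/MeOH with 15:0 FFA internal standard. Activity is the LC-MS 17:1 FFA/15:0 FFA peak-area ratio minus mock-transfected membrane activity. IC50 fitted as log(inhibitor) vs normalized response.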

ABHD12 [9] = biological target: T2, ABHD12; experiment: Covalent labelling of mouse brain ABHD12 visualized by CuAAC with Rh-N3; assay type: biochemical; conditions: 45 min, 37 °C

FC(F)(F)Oc1ccc(Oc2ccnc(N3CCC[C@H](NC(=S)Nc4cccnc4)C3)c2Cl)c(Cl)c1 [(S)-DO271, (S)-N-3-pyridyl-N’-(1-[3-chloro-4-{2-chloro-4-(trifluoromethoxy)phenoxy}pyridine-2-yl]piperidin-3-yl)thiourea]
ABHD12 activity in THP-1 cells by competitive gel-based ABPP (in words) (ABHD12 [1]): unaffected
brain ABHD12 activity, ex vivo analysis with JJH350 probe (ABHD12 [2]): did not block
overt signs of toxicity, such as weight loss or behavioral distress (mice): neither compound produced overt signs of toxicity
lyso-PS content of THP-1 cells (THP-1 cells): did not alter
activity against ABHD12 (in words) (ABHD12 [3]): inactive
effect on ABHD12 activity (in words) (ABHD12 [4]): did not affect
fraction of treated ABHD12(−/−) mice that died prior to sacrifice at day 10 (LCMV clone 13): 30-40%
exposure compared with DO264 (in words) [5]: lower exposure
effect on activity of other serine hydrolases [6]: did not affect

Cc1cnc(N2CCN(NC(=S)Nc3cccnc3)CC2)c(Cl)c1 [DO127, N-3-pyridyl-N’-[1-{3-chloro-5-(methyl)pyridin-2-yl}piperazine-4-yl]thiourea]
activity against ABHD12 (in words) (ABHD12 [3]): no activity

FC(F)(F)c1cnc(N2CCC(NC(=S)Nc3cccnc3)CC2)c(Cl)c1 [DO130, N-3-pyridyl-N’-[1-{3-chloro-5-(trifluoromethyl)pyridin-2-yl}piperidin-4-yl]thiourea]
activity in competitive ABPP secondary assay (FP-Rh probe) (ABHD12 [7]): showed activity
IC50 (ABHD12 [8]): 1300 nM
activity in LC/MS-based lyso-PS hydrolysis secondary assay (ABHD12 [8]; hit compound tested at 10 μM): showed activity

C#Cc1ccc(Oc2ccnc(N3CCC(NC(=S)Nc4cccnc4)CC3)c2Cl)c(Cl)c1 [DO274, N-3-pyridyl-N’-(1-[3-chloro-4-{2-chloro-4-(ethynyl)phenoxy}pyridine-2-yl]piperidin-4-yl)thiourea]
covalent modification of ABHD12 (ABHD12 [9]): did not show evidence of covalent modification
ABHD12 inhibitory activity (in words) (ABHD12 [8]): potent ABHD12 inhibitory activity

CN(C(=S)Nc1cccnc1)C1CCN(c2nccc(Oc3ccc(OC(F)(F)F)cc3Cl)c2Cl)CC1 [DO276, N-3-pyridyl-N’-methyl-N’-(1-[3-chloro-4-{2-chloro-4-(trifluoromethoxy)phenoxy}pyridine-2-yl]piperidin-4-yl)thiourea]
IC50 (ABHD12 [3]): 1100 nM

O=C(Nc1cccnc1)NC1CCN(c2nccc(Oc3ccc(OC(F)(F)F)cc3Cl)c2Cl)CC1 [DO277, N-3-pyridyl-N’-(1-[3-chloro-4-{2-chloro-4-(trifluoromethoxy)phenoxy}pyridine-2-yl]piperidin-4-yl)urea]
IC50 (ABHD12 [3]): 170 nM

Reference: PMC6263940 (Nature chemical biology, 2018)
